Measured values from paper PMC11293336 (Cell Reports Medicine, 2024).

Experiments:
dogs = experiment: 28-day oral toxicity study in dogs; format: in vivo, Beagle Dog; settings: continuous 28-day schedule
[1] = system: patients with recurrent high-grade glioma; experiment: Dose-limiting toxicities and adverse events of oral terameprocol, GATOR trial; format: in vivo, human
Outline: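 Patients ≥18 y with recurrent supratentorial grade III–IV glioma took oral capsules once daily, days 1–5 every 28 days, fasted; an amended cohort took 6,000 mg/day with a meal within 30 min. 3+3 escalation over 1,200–6,000 mg/day. DLT window was the first 4 weeks: ANC <500/μL, platelets <25,000/μL, febrile neutropenia, hematologic toxicity preventing >80% of dose, grade 3–4 seizure/intracranial hemorrhage, grade 3 QTcF. AEs CTCAE-graded.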

[2] = DLT, 2,400 mg/day EXP (expanded dose cohort), N=4
[3] = DLT, 6,000 mg/day with meal, N=4
[4] = related to terameprocol, all cycles, N = 19

COc1ccc(C[C@@H](C)[C@@H](C)Cc2ccc(OC)c(OC)c2)cc1OC [terameprocol, meso-tetra-O-methyl nordihydroguaiaretic acid]
tolerability (dogs): well tolerated | % of patients with DLT per dose level ([1]; 1,200 mg/day, N=3): 0% | % of patients with DLT per dose level ([1]; 2,400 mg/day EXP (expanded dose cohort), N=4): 0% | % of patients with DLT per dose level ([1]; 2,400 mg/day, N=3): 33% | % of patients with DLT per dose level ([1]; 3,600 mg/day, N=3): 0% | % of patients with DLT per dose level ([1]; 6,000 mg/day with meal, N=4): 0% | % of patients with DLT per dose level ([1]; 6,000 mg/day, N=3): 0% | tolerability of oral terameprocol ([1]; 1,200-6,000 mg/day, days 1–5 every 28 days): without major toxicities and generally well tolerated and safe and well tolerated | patients who experienced DLT ([1]; DL2fasted 2,400 mg/day cohort): 1/3 | DLT ([1]; DL3fasted 3,600 mg/day, three patients): no DLTs | DLT ([1]; DL4fasted 6,000 mg/day, three patients): no DLTs | DLT ([1]; DL4fed 6,000 mg/day with food): No DLTs | <80% of expected terameprocol dose due to hematologic toxicity ([1]; DLT, 1,200 mg/day, N=3): 0 | Febrile neutropenia ([1]; DLT, 1,200 mg/day, N=3): 0 | Grade 3–4 non-hematologic toxicity ([1]; DLT, 1,200 mg/day, N=3): 0 | Grade 3–4 seizure or intracranial hemorrhage ([1]; DLT, 1,200 mg/day, N=3): 0 | Platelets <25,000/mm^3 ([1]; DLT, 1,200 mg/day, N=3): 0 | <80% of expected terameprocol dose due to hematologic toxicity [1, 2]: 0 | Febrile neutropenia [1, 2]: 0 | Grade 3–4 non-hematologic toxicity [1, 2]: 0 | Grade 3–4 seizure or intracranial hemorrhage [1, 2]: 0 | Platelets <25,000/mm^3 [1, 2]: 0 | <80% of expected terameprocol dose due to hematologic toxicity ([1]; DLT, 2,400 mg/day, N=3): 0 | Febrile neutropenia ([1]; DLT, 2,400 mg/day, N=3): 0 | Grade 3–4 non-hematologic toxicity ([1]; DLT, 2,400 mg/day, N=3): 1 | Grade 3–4 seizure or intracranial hemorrhage ([1]; DLT, 2,400 mg/day, N=3): 0 | Platelets <25,000/mm^3 ([1]; DLT, 2,400 mg/day, N=3): 0 | <80% of expected terameprocol dose due to hematologic toxicity ([1]; DLT, 3,600 mg/day, N=3): 0 | Febrile neutropenia ([1]; DLT, 3,600 mg/day, N=3): 0 | Grade 3–4 non-hematologic toxicity ([1]; DLT, 3,600 mg/day, N=3): 0 | Grade 3–4 seizure or intracranial hemorrhage ([1]; DLT, 3,600 mg/day, N=3): 0 | Platelets <25,000/mm^3 ([1]; DLT, 3,600 mg/day, N=3): 0 | <80% of expected terameprocol dose due to hematologic toxicity [1, 3]: 0 | Febrile neutropenia [1, 3]: 0 | Grade 3–4 non-hematologic toxicity [1, 3]: 0 | Grade 3–4 seizure or intracranial hemorrhage [1, 3]: 0 | Platelets <25,000/mm^3 [1, 3]: 0 | <80% of expected terameprocol dose due to hematologic toxicity ([1]; DLT, 6,000 mg/day, N=3): 0 | Febrile neutropenia ([1]; DLT, 6,000 mg/day, N=3): 0 | Grade 3–4 non-hematologic toxicity ([1]; DLT, 6,000 mg/day, N=3): 0 | Grade 3–4 seizure or intracranial hemorrhage ([1]; DLT, 6,000 mg/day, N=3): 0 | Platelets <25,000/mm^3 ([1]; DLT, 6,000 mg/day, N=3): 0 | patients off treatment due to toxicity ([1]; all dose levels): No patients | DLT ([1]; dose expansion at DL2fasted 2,400 mg/day, three additional patients): no additional DLTs | Alanine aminotransferase increased, Grade 1 [1, 4]: 2 (10.5%) No. of patients (%) | Alanine aminotransferase increased, Total [1, 4]: 2 (10.5%) No. of patients (%) | Anemia, Grade 1 [1, 4]: 4 (21.1%) No. of patients (%) | Anemia, Total [1, 4]: 4 (21.1%) No. of patients (%) | Anorexia, Grade 1 [1, 4]: 2 (10.5%) No. of patients (%) | Anorexia, Grade 2 [1, 4]: 1 (5.3%) No. of patients (%) | Anorexia, Total [1, 4]: 3 (15.8%) No. of patients (%) | Arthralgia, Grade 1 [1, 4]: 1 (5.3%) No. of patients (%) | Arthralgia, Total [1, 4]: 1 (5.3%) No. of patients (%) | Aspartate aminotransferase increased, Grade 1 [1, 4]: 1 (5.3%) No. of patients (%) | Aspartate aminotransferase increased, Total [1, 4]: 1 (5.3%) No. of patients (%) | Blood bilirubin increased, Grade 1 [1, 4]: 1 (5.3%) No. of patients (%) | Blood bilirubin increased, Total [1, 4]: 1 (5.3%) No. of patients (%) | Constipation, Grade 1 [1, 4]: 1 (5.3%) No. of patients (%) | Constipation, Total [1, 4]: 1 (5.3%) No. of patients (%) | Diarrhea, Grade 1 [1, 4]: 2 (10.5%) No. of patients (%) | Diarrhea, Total [1, 4]: 2 (10.5%) No. of patients (%) | Electrocardiogram QT corrected interval prolonged, Grade 3 [1, 4]: 1 (5.3%) No. of patients (%) | Electrocardiogram QT corrected interval prolonged, Total [1, 4]: 1 (5.3%) No. of patients (%) | Fatigue, Grade 1 [1, 4]: 2 (10.5%) No. of patients (%) | Fatigue, Grade 2 [1, 4]: 2 (10.5%) No. of patients (%) | Fatigue, Total [1, 4]: 4 (21.1%) No. of patients (%) | Fever, Grade 1 [1, 4]: 1 (5.3%) No. of patients (%) | Fever, Total [1, 4]: 1 (5.3%) No. of patients (%) | Gastrointestinal pain, Grade 1 [1, 4]: 1 (5.3%) No. of patients (%) | Gastrointestinal pain, Total [1, 4]: 1 (5.3%) No. of patients (%) | Hyperglycemia, Grade 1 [1, 4]: 1(5.3%) No. of patients (%) | Hyperglycemia, Total [1, 4]: 1 (5.3%) No. of patients (%) | Hyperkalemia, Grade 2 [1, 4]: 1 (5.3%) No. of patients (%) | Hyperkalemia, Total [1, 4]: 1 (5.3%) No. of patients (%) | Hypernatremia, Grade 1 [1, 4]: 1 (5.3%) No. of patients (%) | Hypernatremia, Total [1, 4]: 1 (5.3%) No. of patients (%) | Hypertension, Grade 1 [1, 4]: 1 (5.3%) No. of patients (%) | Hypertension, Total [1, 4]: 1 (5.3%) No. of patients (%) | Hypocalcemia, Grade 1 [1, 4]: 1 (5.3%) No. of patients (%) | Hypocalcemia, Total [1, 4]: 1 (5.3%) No. of patients (%) | Hypokalemia, Grade 1 [1, 4]: 1 (5.3%) No. of patients (%) | Hypomagnesemia, Grade 1 [1, 4]: 3 (15.8%) No. of patients (%) | Hypomagnesemia, Grade 2 [1, 4]: 1 (5.3%) No. of patients (%) | Hypomagnesemia, Total [1, 4]: 4 (21.1%) No. of patients (%) | Hyponatremia, Grade 1 [1, 4]: 3 (15.8%) No. of patients (%) | Hyponatremia, Total [1, 4]: 3 (15.8%) No. of patients (%) | Hypophosphatemia, Grade 1 [1, 4]: 1 (5.3%) No. of patients (%) | Hypophosphatemia, Total [1, 4]: 1 (5.3%) No. of patients (%) | Lymphocyte count decreased, Grade 2 [1, 4]: 1 (5.3%) No. of patients (%) | Lymphocyte count decreased, Grade 3 [1, 4]: 1 (5.3%) No. of patients (%) | Lymphocyte count decreased, Total [1, 4]: 2 (10.5%) No. of patients (%) | Mouth sores, Grade 1 [1, 4]: 1 (5.3%) No. of patients (%) | Mouth sores, Total [1, 4]: 1 (5.3%) No. of patients (%) | Muscle cramp, Grade 1 [1, 4]: 1 (5.3%) No. of patients (%) | Muscle cramp, Total [1, 4]: 1 (5.3%) No. of patients (%) | Muscle weakness lower limb, Grade 1 [1, 4]: 1 (5.3%) No. of patients (%) | Muscle weakness lower limb, Total [1, 4]: 1 (5.3%) No. of patients (%) | Nausea, Grade 1 [1, 4]: 3 (15.8%) No. of patients (%) | Nausea, Total [1, 4]: 3 (15.8%) No. of patients (%) | Platelet count decreased, Grade 1 [1, 4]: 1 (5.3%) No. of patients (%) | Platelet count decreased, Total [1, 4]: 1 (5.3%) No. of patients (%) | Rash, maculopapular, Grade 1 [1, 4]: 1 (5.3%) No. of patients (%) | Rash, maculopapular, Total [1, 4]: 1 (5.3%) No. of patients (%) | Vomiting, Grade 1 [1, 4]: 2 (10.5%) No. of patients (%) | Vomiting, Total [1, 4]: 2 (10.5%) No. of patients (%) | Weight loss, Grade 1 [1, 4]: 1 (5.3%) No. of patients (%) | Weight loss, Total [1, 4]: 1 (5.3%) No. of patients (%)
